{"source": "paper PMC3399519", "about": "(European Journal of Medicinal Chemistry, 2011)", "key": {"Tip60 [1]": {"target": "T1, Tip60 (Homo sapiens, UniProt Q92993)", "T1 sequence (Q92993 whole entry)": "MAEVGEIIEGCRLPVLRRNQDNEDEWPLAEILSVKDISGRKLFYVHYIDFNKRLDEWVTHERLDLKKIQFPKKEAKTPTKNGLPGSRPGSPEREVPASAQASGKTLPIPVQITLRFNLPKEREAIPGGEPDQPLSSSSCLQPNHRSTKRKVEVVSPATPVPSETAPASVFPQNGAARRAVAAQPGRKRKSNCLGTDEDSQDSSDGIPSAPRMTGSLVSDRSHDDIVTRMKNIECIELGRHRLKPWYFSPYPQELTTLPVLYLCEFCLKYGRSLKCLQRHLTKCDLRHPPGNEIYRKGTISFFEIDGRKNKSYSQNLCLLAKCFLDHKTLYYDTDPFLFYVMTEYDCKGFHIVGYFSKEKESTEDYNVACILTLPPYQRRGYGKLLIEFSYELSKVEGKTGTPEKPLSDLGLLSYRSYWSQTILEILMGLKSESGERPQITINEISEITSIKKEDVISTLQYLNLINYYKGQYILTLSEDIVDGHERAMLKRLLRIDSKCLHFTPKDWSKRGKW", "assay": "Radioisotope-labeled histone acetyltransferase assay, Tip60", "assay_type": "biochemical", "conditions": "for Tip60 inhibition (in words): 200 µM compound; for selectivity for Tip60 in comparison with PCAF and p300: recombinant enzyme inhibition assays"}, "[2]": {"test_system": "HAT activity in HeLa nuclear extracts (histone H4 acetylation)", "assay": "ELISA acetyltransferase assay with HeLa nuclear extracts, histone H4 peptide", "assay_type": "biochemical", "conditions": "for inhibition of cellular HAT activity (HeLa nuclear extracts): 200 µM compound, histone H4; for inhibition of HAT activity in HeLa nuclear extracts (in words): histone H4 acetylation", "how_it_was_run": "(§1)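 HeLa nuclear extract (2.5 µg/mL final protein) acetylates biotinylated histone H3 (aa 1–21) or H4 (aa 2–24) peptide immobilised via streptavidin. Reaction runs 15 min, read by anti-acetyl-lysine ELISA. H3 tested at 50 µM against H4. Triplicates, scaled to no-inhibitor and no-enzyme controls.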"}, "[3]": {"test_system": "HAT activity in HeLa nuclear extracts (histone H3 acetylation)", "assay_type": "biochemical", "conditions": "50 µM compound", "how_it_was_run": "as §1"}, "p300 [4]": {"test_system": "p300", "conditions": "read-out: IC50 p300; estimated by Kundu et al. ref 7; cited from earlier work"}, "PCAF [5]": {"test_system": "PCAF", "conditions": "read-out: IC50 PCAF; estimated by Kundu et al. ref 7; cited from earlier work"}, "p300 [6]": {"test_system": "p300", "conditions": "read-out: IC50 p300; Souto et al. ref 11; cited from earlier work"}, "PCAF [7]": {"test_system": "PCAF", "conditions": "read-out: IC50 PCAF; previous characterization with a different assay ref 12; cited from earlier work"}, "[8]": {"target": "T2, human recombinant p300 HAT domain (Homo sapiens, UniProt Q09472)", "T2 sequence (Q09472 1287-1663 limits assumed)": "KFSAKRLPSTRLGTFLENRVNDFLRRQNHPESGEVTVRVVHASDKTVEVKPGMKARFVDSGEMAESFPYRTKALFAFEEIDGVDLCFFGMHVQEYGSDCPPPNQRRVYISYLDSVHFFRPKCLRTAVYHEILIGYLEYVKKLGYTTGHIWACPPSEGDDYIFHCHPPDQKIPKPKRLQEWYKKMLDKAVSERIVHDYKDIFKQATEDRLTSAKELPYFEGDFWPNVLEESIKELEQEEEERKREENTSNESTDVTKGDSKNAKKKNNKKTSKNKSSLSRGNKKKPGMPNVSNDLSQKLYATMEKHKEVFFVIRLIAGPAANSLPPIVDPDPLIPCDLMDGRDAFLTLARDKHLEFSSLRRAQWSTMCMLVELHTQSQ", "assay": "Radioisotope-labeled histone acetyltransferase assay, p300", "assay_type": "biochemical", "conditions": "200 µM compound"}, "[9]": {"target": "human recombinant PCAF HAT domain (Homo sapiens, UniProt Q92831)", "sequence (Q92831 493-658)": "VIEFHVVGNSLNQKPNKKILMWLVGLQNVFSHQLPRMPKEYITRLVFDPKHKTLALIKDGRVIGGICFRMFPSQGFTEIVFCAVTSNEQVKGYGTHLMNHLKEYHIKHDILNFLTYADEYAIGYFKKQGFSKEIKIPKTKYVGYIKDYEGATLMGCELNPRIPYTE", "assay": "Radioisotope-labeled histone acetyltransferase assay, PCAF", "assay_type": "biochemical", "conditions": "200 µM compound"}, "Tip60 [10]": {"target": "T1, Tip60", "assay": "Steady-state kinetic characterization of Tip60 inhibition", "assay_type": "biochemical"}, "[11]": {"test_system": "HAT activity of nuclear extracts of brain tissue samples", "assay_type": "biochemical, rats", "conditions": "30 µM inhibitor, histone H3 as acetyl acceptor", "how_it_was_run": "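Nuclear extracts come from tissue of different brain regions, at 40 µg/mL protein, standardised by protein content. Biotinylated histone H3 peptide (aa 1–21) is streptavidin-immobilised as acceptor. Buffer: 50 mM HEPES pH 7.4 with Triton X-100, EDTA, BSA and DTT. Inhibitor at 30 µM, 15 min reaction, anti-acetyl-lysine ELISA. Triplicates for each of two animals, blanks subtracted.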"}, "HEP G2 cells": {"test_system": "HEP G2 cells", "conditions": "HEP G2 cells ref 12; cited from earlier work"}}, "note": "“Also recorded” adds a separate entry of the source. Like-named read-outs stand apart in the source and are kept apart here.", "data": [{"smiles": "CC(C)CCCC(C)CCOc1ccc(CCc2cccc(O)c2C(=O)O)cc1", "note": "(stereo not shown) [6a]", "values": [{"measurement": "Tip60 inhibition (in words)", "setting": "Tip60 [1]", "value": "also inhibited the Tip60 HAT activity"}, {"measurement": "inhibition of cellular HAT activity (HeLa nuclear extracts)", "setting": "[2]", "value": "> 50", "unit": "%"}]}, {"smiles": "COCCOc1ccc(CCc2cccc(O)c2C(=O)O)cc1", "note": "[6b]", "values": [{"measurement": "Tip60 inhibition (in words)", "setting": "Tip60 [1]", "value": "very weakly inhibit; also recorded: very poor inhibitors"}, {"measurement": "inhibition of HAT activity in HeLa nuclear extracts (in words)", "setting": "[2]", "value": "strongly reduced HAT inhibitory potency; also recorded: poor inhibition"}]}, {"smiles": "CCCCCOc1ccc(CCc2cccc(O)c2C(=O)O)cc1C(C)=O", "note": "[6c]", "values": [{"measurement": "Tip60 inhibition (in words)", "setting": "Tip60 [1]", "value": "also inhibited the Tip60 HAT activity"}, {"measurement": "inhibition of cellular HAT activity (HeLa nuclear extracts)", "setting": "[2]", "value": "> 50", "unit": "%"}]}, {"smiles": "CCCCCOc1ccc(CCc2cccc(O)c2C(=O)O)cc1C(C)O", "note": "(stereo not shown) [6d]", "values": [{"measurement": "Tip60 inhibition (in words)", "setting": "Tip60 [1]", "value": "very weakly inhibit"}, {"measurement": "potency on HeLa nuclear extracts compared to recombinant Tip60", "setting": "[2]", "value": "more potent on HeLa nuclear extracts than for the recombinant Tip60"}]}, {"smiles": "CCCCCCCOc1ccc(CCc2cccc(O)c2C(=O)O)cc1C(C)=O", "note": "[6f]", "values": [{"measurement": "Tip60 inhibition (in words)", "setting": "Tip60 [1]", "value": "also inhibited the Tip60 HAT activity"}, {"measurement": "inhibition of cellular HAT activity (HeLa nuclear extracts)", "setting": "[2]", "value": "> 50", "unit": "%"}]}, {"smiles": "CCCCCc1cccc(O)c1C(=O)O", "note": "[6h]", "values": [{"measurement": "Tip60 inhibition (in words)", "setting": "Tip60 [1]", "value": "very poor inhibitors"}, {"measurement": "inhibition of HAT activity in HeLa nuclear extracts (in words)", "setting": "[2]", "value": "strongly reduced HAT inhibitory potency; also recorded: poor inhibition"}]}, {"smiles": "CCCCCCCCCCCCCCCc1cccc(O)c1C(=O)O", "note": "[16 (AA), 6-pentadecylsalicylic acid, reference compound]", "values": [{"measurement": "Tip60 inhibition (in words)", "setting": "Tip60 [1]", "value": "almost completely; also recorded: also inhibited the Tip60 HAT activity"}, {"measurement": "inhibition at 200 µM", "setting": "Tip60 [1]; read-out: inhibition of Tip60 activity", "value": "> 76", "unit": "%"}, {"measurement": "inhibition of cellular HAT activity (HeLa nuclear extracts)", "setting": "[2]", "value": "> 50", "unit": "%"}, {"measurement": "inhibitory potency on histone H3 acetylation compared to histone H4 acetylation", "setting": "[3]", "value": "almost equal potency for both histones"}, {"measurement": "IC50", "setting": "p300 [4]", "value": 8.5, "unit": "µM"}, {"measurement": "IC50", "setting": "PCAF [5]", "value": 5, "unit": "µM"}, {"measurement": "IC50", "setting": "p300 [6]", "value": "50 to 100", "unit": "µM"}, {"measurement": "IC50", "setting": "PCAF [7]", "value": "~1000", "unit": "µM"}]}, {"smiles": "CCCCCCCCCCCCCC#Cc1ccccc1C(=O)OC", "note": "[compound 11]", "values": [{"measurement": "Tip60 inhibition (in words)", "setting": "Tip60 [1]", "value": "also inhibited the Tip60 HAT activity"}, {"measurement": "inhibition of cellular HAT activity (HeLa nuclear extracts)", "setting": "[2]", "value": "> 50", "unit": "%"}]}, {"smiles": "CCCCCCCCCCCCCCCc1ccccc1C(=O)O", "note": "[compound 12]", "values": [{"measurement": "Tip60 inhibition (in words)", "setting": "Tip60 [1]", "value": "also inhibited the Tip60 HAT activity"}, {"measurement": "inhibition of cellular HAT activity (HeLa nuclear extracts)", "setting": "[2]", "value": "> 50", "unit": "%"}]}, {"smiles": "CCCCCCCc1ccc(CCc2cc(O)cc(O)c2C(=O)O)cc1", "note": "[compound 15]", "values": [{"measurement": "potency on HeLa nuclear extracts compared to recombinant Tip60", "setting": "[2]", "value": "more potent on HeLa nuclear extracts than for the recombinant Tip60"}]}, {"smiles": "CCCCCCCCCCc1cccc(O)c1C(=O)O", "note": "[compound 17]", "values": [{"measurement": "Tip60 inhibition (in words)", "setting": "Tip60 [1]", "value": "also inhibited the Tip60 HAT activity"}, {"measurement": "inhibition of cellular HAT activity (HeLa nuclear extracts)", "setting": "[2]", "value": "> 50", "unit": "%"}, {"measurement": "inhibitory potency on histone H3 acetylation compared to histone H4 acetylation", "setting": "[3]", "value": "almost equal potency for both histones"}]}, {"smiles": "CCCCCCCCCCCCCCCc1cc(O)cc(O)c1C(=O)O", "note": "[compound 18]", "values": [{"measurement": "Tip60 inhibition (in words)", "setting": "Tip60 [1]", "value": "also inhibited the Tip60 HAT activity"}, {"measurement": "selectivity for Tip60 in comparison with PCAF and p300", "setting": "Tip60 [1]", "value": "selective for Tip60"}, {"measurement": "inhibition of cellular HAT activity (HeLa nuclear extracts)", "setting": "[2]", "value": "> 50", "unit": "%"}]}, {"smiles": "CCCCCCCCCCc1cc(O)cc(O)c1C(=O)O", "note": "[compound 19]", "values": [{"measurement": "Tip60 inhibition (in words)", "setting": "Tip60 [1]", "value": "also inhibited the Tip60 HAT activity"}, {"measurement": "selectivity for Tip60 in comparison with PCAF and p300", "setting": "Tip60 [1]", "value": "selective for Tip60"}, {"measurement": "inhibition of cellular HAT activity (HeLa nuclear extracts)", "setting": "[2]", "value": "> 50", "unit": "%"}]}, {"smiles": "CCCCCCCc1ccc(CCc2cccc(O)c2C(=O)O)cc1", "note": "[compound 20]", "values": [{"measurement": "Tip60 inhibition (in words)", "setting": "Tip60 [1]", "value": "also inhibited the Tip60 HAT activity"}, {"measurement": "inhibition at 200 µM", "setting": "Tip60 [1]; read-out: inhibition of Tip60 activity, 200 µM compound, 100 nM Tip60, 10 µM Ac-CoA, 100 µM H4-20", "value": "> 76", "unit": "%"}, {"measurement": "effect on p300 activity (in words)", "setting": "[8]", "value": "no inhibitory impact; also recorded: no observable inhibitory effect"}, {"measurement": "effect on PCAF activity (in words)", "setting": "[9]", "value": "no inhibitory impact; also recorded: no observable inhibitory effect"}, {"measurement": "inhibition pattern with respect to Ac-CoA", "setting": "Tip60 [10]", "value": "essentially competitive with respect to Ac-CoA"}, {"measurement": "inhibition of cellular HAT activity (HeLa nuclear extracts)", "setting": "[2]", "value": "> 50", "unit": "%"}, {"measurement": "inhibition of HAT activity of nuclear extracts of different brain regions", "setting": "[11]", "value": "equal potency to AA"}]}, {"smiles": "CCCCCOc1ccc(/C=C\\c2cccc(O)c2C(=O)O)cc1", "note": "[compound 21]", "values": [{"measurement": "Tip60 inhibition (in words)", "setting": "Tip60 [1]", "value": "also inhibited the Tip60 HAT activity"}, {"measurement": "selectivity for Tip60 in comparison with PCAF and p300", "setting": "Tip60 [1]", "value": "selective for Tip60"}, {"measurement": "effect on PCAF activity (in words)", "setting": "[9]", "value": "enhance the PCAF activity significantly"}, {"measurement": "inhibition of cellular HAT activity (HeLa nuclear extracts)", "setting": "[2]", "value": "> 50", "unit": "%"}, {"measurement": "inhibition of HAT activity in HeLa nuclear extracts (in words)", "setting": "[2]", "value": "high inhibitory activity"}, {"measurement": "inhibitory potency on histone H3 acetylation compared to histone H4 acetylation", "setting": "[3]", "value": "opposite"}, {"measurement": "inhibition of histone acetylation in HEP G2 cells compared to 16 (AA)", "setting": "HEP G2 cells", "value": "more potent inhibitor of histone acetylation than 16 (AA)"}]}, {"smiles": "CCCCCOc1ccc(CCc2cccc(O)c2C(=O)O)cc1", "note": "[compound 24]", "values": [{"measurement": "Tip60 inhibition (in words)", "setting": "Tip60 [1]", "value": "also inhibited the Tip60 HAT activity"}, {"measurement": "effect on PCAF activity (in words)", "setting": "[9]", "value": "enhance the PCAF activity significantly"}, {"measurement": "inhibition of cellular HAT activity (HeLa nuclear extracts)", "setting": "[2]", "value": "> 50", "unit": "%"}, {"measurement": "inhibitory potency on histone H3 acetylation compared to histone H4 acetylation", "setting": "[3]", "value": "opposite"}]}, {"smiles": "CCCCCCCCCCCCCCOc1ccc(CCc2cccc(O)c2C(=O)O)cc1", "note": "[compound 25]", "values": [{"measurement": "Tip60 inhibition (in words)", "setting": "Tip60 [1]", "value": "only modest inhibitory activity; also recorded: also inhibited the Tip60 HAT activity"}, {"measurement": "inhibition of cellular HAT activity (HeLa nuclear extracts)", "setting": "[2]", "value": "> 50", "unit": "%"}, {"measurement": "inhibitory potency on histone H3 acetylation compared to histone H4 acetylation", "setting": "[3]", "value": "opposite"}]}]}
